ChEMBL document CHEMBL3621194, “Synthesis of Triazole-Linked Analogues of c-di-GMP and Their Interactions with Diguanylate Cyclase” (J Med Chem, 2015)
Active and inactive are the calls of the source. No cut-off for these calls is given here.

Experiments:
[1] = system: Caulobacter vibrioides; test: Inhibition of Caulobacter crescentus PleD assessed as residual enzyme activity at 100 uM using 100 uM GTP substrate
Outline: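 PleD residual DGC activity at 100 µM compound with 100 µM GTP substrate, measured by circular dichroism, or by reverse-phase HPLC of nucleotide content when compound CD spectra interfered.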

[2] = system: Pseudomonas aeruginosa; test: Inhibition of Pseudomonas aeruginosa RocR assessed as residual enzyme activity at 100 uM using 30 uM c-di-GMP substrate
Outline: (§1)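 RocR PDE activity measured with 30 µM c-di-GMP substrate, with or without inhibitors. For IC50, initial velocity used and residual activity fitted to log-dose vs response curve; points are mean and SD of three independent experiments. Single-point screens used 100 µM compound.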

[3] = Inhibition of Caulobacter crescentus PleD using 100 uM GTP substrate; parameters: species or system Caulobacter vibrioides
Outline: (§2)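 DGC activity of PleD measured by circular dichroism with 100 µM GTP substrate; where compound CD spectra interfered, nucleotide content analysed by reverse-phase HPLC. Initial velocity used for IC50; residual activity versus inhibitor concentration fitted to log-dose vs response curve, mean and SD of three independent experiments.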

[4] = system: Pseudomonas aeruginosa; test: Inhibition of biofilm formation of Pseudomonas aeruginosa PAO1 at 7.81 to 500 uM incubated for 16 hrs by crystal violet staining method; format: functional, organism-based
Outline: (§3)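 P. aeruginosa PAO1 or E. coli MG1655 grown 14 h at 37°C in M9 with 0.4% glucose (E. coli medium also with 2.5% LB). Cultures diluted in fresh medium, compound in DMSO or DMSO alone added, then incubated 16 h at 30°C. Planktonic A600 read; wells washed with PBS, air-dried, stained with 1% crystal violet, solubilised in ethanol, A595 read.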

[5] = system: Escherichia coli; test: Inhibition of biofilm formation of Escherichia coli MG1655 7.81 to 500 uM incubated for 16 hrs by crystal violet staining method; format: functional, organism-based; outline: as §3
[6] = system: Pseudomonas aeruginosa; test: Effect on cdrA expression in Pseudomonas aeruginosa PAO1 at 200 uM by real time RT-PCR method; format: functional, organism-based
Outline: (§4)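 P. aeruginosa PAO1 grown at 37°C in M9 minimal medium with 0.4% glucose, plus DMSO or 200 µM compound in DMSO, to A600 2.0. Total RNA extracted, DNase-treated, reverse transcribed; qPCR with 5 ng cDNA per reaction and 300 nM primers, fluorescence read in the 60°C step. Normalized to 16S rRNA; relative fold change by 2∆∆Ct method.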

[7] = system: Pseudomonas aeruginosa; test: Effect on pctC expression in Pseudomonas aeruginosa PAO1 at 200 uM by real time RT-PCR method; format: functional, organism-based; outline: as §4
[8] = Inhibition of Caulobacter crescentus PleD; parameters: species or system Caulobacter vibrioides; outline: as §2
[9] = Inhibition of Pseudomonas aeruginosa RocR assessed as residual enzyme activity using 30 uM c-di-GMP substrate; outline: as §1
[10] = system: Pseudomonas aeruginosa; test: Inhibition of Pseudomonas aeruginosa WspR assessed as residual enzyme activity at 100 uM
Outline: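 WspR DGC activity measured by circular dichroism under the same conditions as for PleD, with 100 µM compound; read-out as residual activity.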

[11] = system: Pseudomonas aeruginosa; test: Inhibition of Pseudomonas aeruginosa YfiN containing HAMP-GGDEF domain assessed as residual enzyme activity up to 250 uM

Compound	Activity [1]	Activity [2]	other results
CNc1nc(N)nc2c1ncn2CCCn1cc(Cn2cnc3c(NC)nc(N)nc32)nn1	96%	70%	–
Nc1nc2c(ncn2CCCCn2cc(Cn3cnc4c(=O)[nH]c(N)nc43)nn2)c(=O)[nH]1	87%	92%	–
Nc1nc2c(ncn2CCn2cc(Cn3cnc4c(=O)[nH]c(N)nc43)nn2)c(=O)[nH]1	104%	77%	–
Nc1nc2c(ncn2Cc2cn(C[C@H]3O[C@@H](n4cnc5c(=O)[nH]c(N)nc54)[C@H](O)[C@@H]3O)nn2)c(=O)[nH]1	89%	77%	–
Nc1nc(Cl)c2ncn(CCn3cc(Cn4cnc5c(Cl)nc(N)nc54)nn3)c2n1	92%	86%	–
Nc1nc2c(ncn2CCCn2cc(COC[C@H]3O[C@@H](n4cnc5c(=O)[nH]c(N)nc54)[C@H](O)[C@@H]3O)nn2)c(=O)[nH]1	82%	163%	–
Nc1nc(Cl)c2ncn(CCCCn3cc(Cn4cnc5c(Cl)nc(N)nc54)nn3)c2n1	98%	128%	–
Clc1ncnc2c1ncn2CCCn1cc(Cn2cnc3c(Cl)ncnc32)nn1	97%	93%	–
Nc1nc(NCc2ccccc2)c2ncn(CCCn3cc(Cn4cnc5c(NCc6ccccc6)nc(N)nc54)nn3)c2n1	109%	75%	–
Nc1ncnc2c1ncn2CCCn1cc(Cn2cnc3c(N)ncnc32)nn1	106%	64%	–
Nc1nc2c(ncn2[C@@H]2O[C@H](Cn3cc(COC[C@H]4O[C@@H](n5cnc6c(N)ncnc65)[C@H](O)[C@@H]4O)nn3)[C@@H](O)[C@H]2O)c(=O)[nH]1	97%	79%	–
Nc1ncnc2c1ncn2[C@@H]1O[C@H](COCc2cn(C[C@H]3O[C@@H](n4cnc5c(N)ncnc54)[C@H](O)[C@@H]3O)nn2)[C@@H](O)[C@H]1O	105%	113%	–
Nc1nc(Cl)c2ncn(CCCn3cc(Cn4cnc5c(Cl)nc(N)nc54)nn3)c2n1	32%	96%	IC50 [3]: 25.5 µM; inhibition [4]: inactive; inhibition [5]: inactive; Activity [6]: inactive; Activity [7]: inactive
Nc1nc2c(ncn2[C@@H]2O[C@@H]3COP(=O)(O)O[C@H]4[C@@H](O)[C@H](n5cnc6c(=O)[nH]c(N)nc65)O[C@@H]4COP(=O)(O)O[C@H]3[C@H]2O)c(=O)[nH]1	–	–	IC50 [8]: 5 µM
Nc1nc2c(ncn2[C@@H]2O[C@H](COCc3cn(C[C@H]4O[C@@H](n5cnc6c(=O)[nH]c(N)nc65)[C@H](O)[C@@H]4O)nn3)[C@@H](O)[C@H]2O)c(=O)[nH]1	63%	88%	–
Nc1nc2c(ncn2CCCn2cc(Cn3cnc4c(=O)[nH]c(N)nc43)nn2)c(=O)[nH]1	12.5%	41%	IC50 [3]: 17.5 µM; IC50 [9]: 66.3 µM; Activity [10]: 20%; inhibition [11]: inactive; inhibition [4]: inactive; inhibition [5]: inactive; Activity [6]: inactive; Activity [7]: inactive
